Reference: ChEMBL document CHEMBL3860040, “Purine-Type Compounds Induce Microtubule Fragmentation and Lung Cancer Cell Death through Interaction with Katanin” (J Med Chem, 2016)
Each block holds one molecule with its values, some of them ahead of it. Calls of active or inactive are those of the source. The calls are words filed in the database; no cut-off is given here.

Key:
[1] = Cytotoxicity against human NCI-H1975 cells harboring EGFR T790M mutant assessed as decrease in cell viability after 72 hrs by MTT assay; assay type: functional, cell-based; conditions: NCI-H1975, 72 h
[2] = target: Katanin p60 ATPase-containing subunit A1 (Homo sapiens) (UniProt O75449); assay: Binding affinity to katanin p60 subunit in human NCI-H1975 cell lysate using biotin-labeled compound preincubated for 24 hrs followed by streptavidin-conjugated beads addition measured after 2 hrs by immunoblot analysis; assay type: cell-free
Chain of Katanin p60 ATPase-containing subunit A1 (Homo sapiens) (O75449 whole entry, the tested form may be a part): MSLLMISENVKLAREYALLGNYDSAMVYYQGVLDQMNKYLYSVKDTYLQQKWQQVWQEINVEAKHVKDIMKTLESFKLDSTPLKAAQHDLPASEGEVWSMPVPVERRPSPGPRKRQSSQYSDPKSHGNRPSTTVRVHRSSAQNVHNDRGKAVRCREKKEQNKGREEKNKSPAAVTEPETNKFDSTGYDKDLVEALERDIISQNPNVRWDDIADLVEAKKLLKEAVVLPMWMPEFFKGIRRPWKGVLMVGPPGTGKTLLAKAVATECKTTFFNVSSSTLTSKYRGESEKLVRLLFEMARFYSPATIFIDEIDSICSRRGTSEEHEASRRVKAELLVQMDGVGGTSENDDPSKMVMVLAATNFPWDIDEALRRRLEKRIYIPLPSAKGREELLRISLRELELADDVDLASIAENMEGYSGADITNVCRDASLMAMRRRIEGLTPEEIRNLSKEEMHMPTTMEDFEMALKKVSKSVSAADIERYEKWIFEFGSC
How it was run: (§1)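 H1975 lysate incubated 24 h with biotinylated probe or with a purine-free linker as control. Bound proteins detected by immunoblot; three independent experiments.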

[3] = target: Katanin p80 WD40 repeat-containing subunit B1 (Homo sapiens) (UniProt Q9BVA0); assay: Binding affinity to katanin p80 subunit in human NCI-H1975 cell lysate using biotin-labeled compound preincubated for 24 hrs followed by streptavidin-conjugated beads addition measured after 2 hrs by immunoblot analysis; assay type: cell-free; how it was run: as §1
Chain of Katanin p80 WD40 repeat-containing subunit B1 (Homo sapiens) (Q9BVA0 whole entry): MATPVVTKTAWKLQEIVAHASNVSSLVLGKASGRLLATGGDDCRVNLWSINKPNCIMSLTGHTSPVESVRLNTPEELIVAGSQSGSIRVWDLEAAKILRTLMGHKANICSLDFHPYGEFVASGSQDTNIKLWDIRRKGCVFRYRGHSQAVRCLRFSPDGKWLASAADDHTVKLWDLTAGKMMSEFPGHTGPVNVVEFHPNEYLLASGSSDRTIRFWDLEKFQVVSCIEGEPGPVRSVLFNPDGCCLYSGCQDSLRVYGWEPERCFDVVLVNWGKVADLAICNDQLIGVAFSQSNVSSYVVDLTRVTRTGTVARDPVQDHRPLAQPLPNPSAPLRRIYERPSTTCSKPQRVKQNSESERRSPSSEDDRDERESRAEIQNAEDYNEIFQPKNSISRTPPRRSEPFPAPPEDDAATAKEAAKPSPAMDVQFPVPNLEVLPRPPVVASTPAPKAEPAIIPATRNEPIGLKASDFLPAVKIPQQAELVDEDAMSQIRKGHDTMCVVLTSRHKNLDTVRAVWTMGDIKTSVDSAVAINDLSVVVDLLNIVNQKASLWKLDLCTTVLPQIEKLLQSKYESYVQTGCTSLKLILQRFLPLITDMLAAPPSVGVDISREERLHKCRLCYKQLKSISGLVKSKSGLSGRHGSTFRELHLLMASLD

[4] = target: Katanin p60 ATPase-containing subunit A1 (Homo sapiens) (UniProt O75449); assay: Induction of katanin p60 subunit-mediated JNK signaling pathway activation in human NCI-H1975 cells assessed as increase in JNK phosphorylation at T183/Y185 and T221/Y223 residues at 300 nM after 9 hrs by phospho-kinase antibody array method; assay type: cell-based
How it was run: (§2)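 H1975 cells seeded overnight, exposed to 300 nM for 9 h; DMSO-treated cells as controls. Lysates rocked 30 min at 4 °C and spun at 14,000×g for 30 min. Equal BCA-quantified protein applied to a human phospho-kinase antibody array; spot density measured by densitometry.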

[5] = target: Katanin p60 ATPase-containing subunit A1 (Homo sapiens) (UniProt O75449); assay: Induction of katanin p60 subunit-mediated JNK signaling pathway activation assessed as increase in c-Jun phosphorylation level at S63 residues in human NCI-H1975 cells at 300 nM after 6 to 12 hrs by immunoblot analysis; assay type: cell-based
How it was run: (§3)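 H1975 cells treated with 300 nM for 6 h and 12 h, lysed, and phospho-JNK and phospho-c-Jun detected by immunoblot with ECL. Three independent experiments.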

[6] = target: Katanin p60 ATPase-containing subunit A1 (Homo sapiens) (UniProt O75449); assay: Induction of katanin p60 subunit-mediated microtubule fragmentation in human NCI-H1975 cells assessed as alpha-tubulin level in soluble form at 300 nM after 1 hr by immunoblot analysis (reference value: 37%); assay type: cell-based
[7] = target: Katanin p60 ATPase-containing subunit A1 (Homo sapiens) (UniProt O75449); assay: Induction of katanin p60 subunit-mediated microtubule fragmentation in human NCI-H1975 cells at 300 nM after 12 hrs by DAPI staining based confocal laser microscopy; assay type: cell-based
How it was run: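 H1975 cells treated 12 h, fixed in 3.7% cold paraformaldehyde and permeabilized with 0.1% Triton X-100. Stained with anti-α-tubulin at 37 °C for 1 h, then FITC secondary (1:100) at 37 °C for 1 h. Mounted with DAPI and imaged by confocal microscopy.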

[8] = target: Katanin p60 ATPase-containing subunit A1 (Homo sapiens) (UniProt O75449); assay: Induction of katanin p60 subunit-mediated JNK signaling pathway activation assessed as increase in phosphorylation level at T183/Y185 residues in human NCI-H1975 cells at 300 nM after 6 to 12 hrs by immunoblot analysis; assay type: cell-based; how it was run: as §3
[9] = target: Katanin p60 ATPase-containing subunit A1 (Homo sapiens) (UniProt O75449); assay: Induction of katanin p60 subunit-mediated microtubule fragmentation in human NCI-H1975 cells assessed as alpha-tubulin level in polymer form at 300 nM after 1 hr by immunoblot analysis (reference value: 63%); assay type: cell-based
[10] = target: Katanin p60 ATPase-containing subunit A1 (Homo sapiens) (UniProt O75449); assay: Induction of katanin p60 subunit-mediated JNK signaling pathway activation in human NCI-H1975 cells assessed as increase in c-Jun phosphorylation at S63 residues at 300 nM after 9 hrs by phospho-kinase antibody array method; assay type: cell-based; how it was run: as §2
[11] = target: Katanin p60 ATPase-containing subunit A1 (Homo sapiens) (UniProt O75449); assay: Induction of katanin p60 subunit-mediated microtubule fragmentation in human NCI-H1975 cells assessed as alpha-tubulin level in soluble form at 600 nM after 1 hr by immunoblot analysis (reference value: 37%); assay type: cell-based
[12] = target: Katanin p60 ATPase-containing subunit A1 (Homo sapiens) (UniProt O75449); assay: Induction of katanin p60 subunit-mediated microtubule fragmentation in human NCI-H1975 cells assessed as alpha-tubulin level in polymer form at 600 nM after 1 hr by immunoblot analysis (reference value: 63%); assay type: cell-based
[13] = target: Katanin p60 ATPase-containing subunit A1 (Homo sapiens) (UniProt O75449); assay: Induction of katanin p60 subunit-mediated microtubule fragmentation in human NCI-H1975 cells assessed as alpha-tubulin level in soluble form at 300 nM after 12 hrs by gel filtration chromatography/immunoblot analysis; assay type: cell-based
How it was run: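 H1975 cells treated with 300 nM or vehicle for 12 h; soluble extracts made in IP lysis buffer. Run on a Toyopearl HW-65F gel filtration column equilibrated in IP lysis buffer, collecting 0.5 mL fractions. Fractions separated by 10% SDS–PAGE and α-tubulin detected by immunoblot.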

- Activity [2]: Active
- Activity [3]: Active
SMILES: CCOc1ccc(-c2nc(C(N)=O)c3[nH]c(=O)n(-c4cccc(C(=O)NCCCCCNC(=O)CCCC[C@@H]5SC[C@@H]6NC(=O)N[C@@H]65)c4)c3n2)cc1
- IC50 [1]: 26.3 µM

SMILES: CCOc1ccc(-c2nc(C(N)=O)c3[nH]c(=O)n(-c4cccc(C(=O)NCCCCCNC(=O)OC(C)(C)C)c4)c3n2)cc1
- IC50 [1]: > 10 µM

SMILES: CCCCCCOc1ccc(-c2nc(C(N)=O)c3[nH]c(=O)n(-c4ccccc4OC)c3n2)cc1
- IC50 [1]: > 5 µM

SMILES: CCOc1ccc(-c2nc(C(N)=O)c3[nH]c(=O)n(-c4cccc(C(=O)O)c4)c3n2)cc1
- IC50 [1]: 7.91 µM

SMILES: COC(=O)c1cccc(-n2c(=O)[nH]c3c(C(N)=O)nc(-c4ccc(-c5ccccc5)cc4)nc32)c1
- IC50 [1]: > 20 µM

SMILES: CCCCOc1ccc(-c2nc(C(N)=O)c3[nH]c(=O)n(-c4ccccc4OC)c3n2)cc1
- IC50 [1]: 4.66 µM

- Activity [4]: Active
- Activity [5]: Active
- Activity [6]: 68%
- Activity [7]: Active
- Activity [8]: Active
- Activity [9]: 32%
- Activity [10]: Active
- Activity [11]: 75%
- Activity [12]: 25%
- Activity [13]: Active
SMILES: CCOc1ccc(-c2nc(C(N)=O)c3[nH]c(=O)n(-c4ccccc4OC)c3n2)cc1
